Legend:
IL-12 [1] = assay: IL-12 ELISA, LPS-treated SVG; format: cell-based, human; details: selected dose
Outline: (§1)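 Human microglia (CHME3) and astrocyte (SVG) lines at fourth passage, inflamed with LPS. […] IL-12 or IFN-γ released into the extracellular medium was quantified with human ELISA kits 12 and 24 h after drug treatment. Controls were inflamed untreated cells and market-drug (Disprin)-treated cells.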

MTT assay, CHME3 = format: cell-based, human; details: human, CHME3 microglia cells
Outline: (§2)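 MTT (thiazolyl blue tetrazolium bromide) assay on LPS-inflamed CHME3 or SVG cells, fourth passage. […] Read-out is percent viable cells, plus a growth-inhibitory IC50 (concentration halving cell growth) for each cell line.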

human microglia (CHME3) = assay: MTT assay, CHME3; format: cell-based; details: Homo sapiens, Microglia, read-out: IC50, half concentration of druggable compound to inhibit cell growth
Outline: as §2

[2] = test system: astrocyte (SVG) cell-line; assay: MTT assay, SVG; format: cell-based, human; details: Homo sapiens, Astrocyte, read-out: IC50, half concentration of druggable compound to inhibit cell growth
Outline: as §2

MTT assay, SVG = format: cell-based, human; details: human, SVG astrocyte cells
Outline: as §2

IFN-γ [3] = assay: IFN-γ ELISA, LPS-treated CHME3; format: cell-based, human; details: selected dose
Outline: as §1

IL-12 [4] = assay: IL-12 ELISA, LPS-treated CHME3; format: cell-based, human; details: selected dose
Outline: as §1

IFN-γ [5] = assay: IFN-γ ELISA, LPS-treated SVG; format: cell-based, human; details: selected dose
Outline: as §1

In the case of `O=C(/C=C/C=C/c1ccc2c(c1)OCO2)N(CCCO[N+](=O)[O-])c1ccc(CO)cc1` [PA-3′k, 3-((2 E,4 E)-5-(benzo[d][1,3]dioxol-5-yl)-N-(4-(hydroxymethyl)phenyl)penta-2,4-dienamido)propyl nitrate], the IL-12 quantification (IL-12 [1]; 12 h after drug treatment) is reported as 88.11 ± 2.80, the IL-12 quantification (IL-12 [1]; 24 h after drug treatment) is reported as 96.37 ± 2.95 and the viability at 24 h (MTT assay, CHME3) is reported as 86.1 ± 2.57%. For the same molecule, the IC50 (human microglia (CHME3)) was 0.0678 µg/mL, the IC50 [2] was 0.0679 µg/mL and the viability at 24 h (MTT assay, SVG) was 89.1 ± 1.96%. For the same molecule, the IFN-γ quantification (IFN-γ [3]; 12 h after drug treatment) was 46.35 ± 3.58, the IFN-γ quantification (IFN-γ [3]; 24 h after drug treatment) was 54.86 ± 3.41 and the IL-12 quantification (IL-12 [4]; 12 h after drug treatment) was 81.68 ± 4.00. For the same molecule, the IL-12 quantification (IL-12 [4]; 24 h after drug treatment) was 101.88 ± 5.22, the IFN-γ quantification (IFN-γ [5]; 12 h after drug treatment) was 42.57 ± 3.58 and the IFN-γ quantification (IFN-γ [5]; 24 h after drug treatment) was 55.81 ± 2.89.

From PMC6830765 (Innate Immunity, 2017)
